Assay: Toxicity liver stage against HepG2, at 10uM
Format: cell-based
Set-up: test concentration 10 uM, cell line HepG2-A16-CD81EGFP
Details: human, HepG2-A16-CD81EGFP cells; read-out: INHIBITION
How it was run: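 Uninfected HepG2-A16-CD81EGFP cells, 3 × 10^3 per well, 1536-well, plated on prespotted compound at 10 μM final, parasite-free screening media added to match infected plates; puromycin 10 μM positive, DMSO 0.5% negative; run in parallel with 48 h PbLuc assay at 37 °C, 5% CO2; viability by CellTiter-Glo luminescence, normalized to controls.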

Row | SMILES | cytotoxicity at 10 µM [%]
1 | O=C1NC[C@@]2(C(=O)O)CN(Cc3cccc(Oc4ccccc4)c3)C[C@@H]12 | -5.65
2 | Cn1ccc(C(=O)N2CCC(Cc3cccc4ncccc34)CC2)n1 | -3.17
3 | Cc1nc(C)n(CC2CCCCN2Cc2nc3ccccc3o2)n1 (stereo not given) | -6.8
4 | CCc1n[nH]c(C2CN(C(=O)c3ccnc(C)n3)CCO2)n1 (stereo not given) | -7.06
5 | Cc1cccc(CNC(=O)C2CCC(=O)N(Cc3ccccc3F)C2)n1 (stereo not given) | -3.75
6 | Cc1nc2n(n1)CC(NCc1cc(Cl)c3c(c1)OCCO3)CC2 (stereo not given) | -6.14
7 | CS(=O)(=O)N1CCC(CNC(=O)C2CCCC2)CC1 | 1.2
8 | Cn1cnnc1SCCCNC(=O)Nc1ncccn1 | 0.252
9 | Cn1nc(C(=O)NC2CCCC2)cc1NC(=O)C1CC1 | 0.754
10 | CS(=O)(=O)c1ccc2c(c1)nc1n2[C@@H](CNCc2cccnc2)COC1 | -2.68
11 | Cn1cc(-c2csc(N3CCSCC3)n2)cn1 | -1.31
12 | Cc1cccc(CN2C(=O)CCC23CCN(C(=O)c2ccco2)CC3)n1 | 4.17
13 | COCCN1C(=O)CCC12CCCN(C(=O)CC1CC1)CC2 (stereo not given) | 0.346
14 | Cc1nc(C(C)C)ncc1C(=O)N1CCCC(N2CCCC2)C1 (stereo not given) | -20.1
15 | COc1ccc(OC)c(C2CCN(C(=O)C3CCS(=O)(=O)CC3)C2)c1 (stereo not given) | 1.21
16 | CNC(=O)c1cnc(/C=C/c2cc(OC)cc(OC)c2)s1 | -19.6
17 | CCCN(Cc1ccccc1O)S(=O)(=O)N(C)CC | 10.2
18 | CCn1cc(NC(=O)C2CCN(Cc3noc(C(C)C)n3)CC2)cn1 | 0.89
19 | c1cc(-c2noc([C@@H]3CCCN3CC3CC3)n2)cc(N2CCCC2)n1 | 4.12
20 | Cn1ccnc1CN1C[C@@H](CN2CCCCCC2)[C@@H](CO)C1 | -2.63
21 | Clc1ccc(-c2c[nH]c([C@@H]3COCCN3)n2)cc1 | -10.1
22 | Cc1noc(C)c1-c1cc(CCC2CN(CCC(N)=O)CCO2)ncn1 (stereo not given) | 6.11

Row | SMILES | cytotoxicity at 10 µM [%]
23 | COCCN1CCN(CC(C)(O)c2cccc(C(F)(F)F)c2)CC1 (stereo not given) | -24.2
24 | COc1ccccc1CN(C)Cc1ccnc(C2CCCO2)n1 (stereo not given) | 4.65
25 | CCn1nc2c(cc1=O)CN(CCOc1ccccc1C#N)CC2 | 19.2
26 | CN(Cc1cnn(C)c1)C(=O)c1cc(C(F)(F)F)n(C)n1 | 8.52
27 | COc1c(C2CCCN2c2ncnc3ccsc23)c(C)nn1C (stereo not given) | 18.6
28 | O=C(CN1CC(n2cccn2)C1)NCCCN1CCCC1=O | -29.9
29 | Cc1cccc2nc(CN3CCC(N4CCN(C)C4=O)CC3)cn12 | -0.337
30 | CS(=O)(=O)c1ccc(NC(=O)NCc2ccc(F)cc2)cn1 | 15.4
31 | COCc1nnc(-c2cccc(C(=O)N(C(C)C)C3CCC3)c2)o1 | 1.51
32 | COc1cc(N2CCC3(CC2)CN(CCO)c2ccccc23)ncn1 | 19.7
33 | CC(=O)N1CCCC(C(=O)N2Cc3nc(C)n(C)c(=O)c3C2)C1 (stereo not given) | -3.65
34 | OCCCNC1CCc2cc3c(cc21)OCCO3 (stereo not given) | -5.93
35 | CCn1cnnc1C1CCN(C(=O)c2cccc3c2ccn3C)CC1 | -8
36 | CC(NC1(CNC(=O)C(C)(C)C#N)CCOCC1)c1ccccc1 (stereo not given) | 7.35
37 | CCC(CO)N(Cc1ccccn1)C(=O)c1cccc(C#N)c1 (stereo not given) | -3.67
38 | CN(C)c1cc(CNC(=O)Nc2ccc(S(C)(=O)=O)nc2)ccn1 | 0.71
39 | CN(C)c1cncc(C2CCCN(c3cnccn3)C2)n1 (stereo not given) | 2.45
40 | Cc1cc(CNC(=O)C(c2ccc(F)cc2)N(C)C)n[nH]1 (stereo not given) | -15
41 | O=c1[nH]nc(CNc2ncc(Br)cn2)[nH]1 | -5.12
42 | CNCC(=O)N1CCCCC1c1nccc(C)n1 (stereo not given) | -15.4
43 | Nc1cc(N2CCCC(COc3ccc(F)cc3)C2)nc(N)n1 (stereo not given) | -7.58
44 | Nc1ccncc1-n1cc(CCO)cn1 | 0.769

Row | SMILES | cytotoxicity at 10 µM [%]
45 | CC(=O)N(Cc1noc(C2CC2)n1)C1CCN(Cc2ccccn2)C1 (stereo not given) | -5.72
46 | Cc1noc(C)c1CN(C)CC(c1cccs1)N1CCOCC1 (stereo not given) | -4.98
47 | O=S(=O)(c1ccccc1F)N1CCCCC1c1cc[nH]n1 (stereo not given) | 1.22
48 | CCC(C)(C)NC(=O)c1ccc(NC(=O)NCc2cc(C)on2)cc1 | -1.84
49 | Cc1cc(CNC(=O)c2cc(COc3cncc(Cl)c3)on2)n[nH]1 | 16.1
50 | CC(Oc1ccc(C(=O)NCCNS(C)(=O)=O)cn1)c1ccccc1 (stereo not given) | 7.44
51 | CO[C@@H]1CC[C@H]2[C@H]1OCCN2C(=O)c1ccc(C)nc1 | -143
52 | O=C(Nc1ccc(F)cc1F)N(CCC(F)(F)F)C[C@H](O)CO | -7.64
53 | CNC(=O)c1nc(CC(=O)Nc2ccc3cc[nH]c3c2)no1 | 7.98
54 | CN1CCOC(CN(C(=O)CC2CCCC2)c2nccs2)C1 (stereo not given) | -3.78
55 | COc1c(C2CCCN2C(=O)c2nccnc2N)c(C)nn1C (stereo not given) | -5.55
56 | C=C(C)CN(CC)Cc1nc(C2CC2)no1 | -7.51
57 | O=C(COc1coc(CN2CCCC2)cc1=O)NCc1ccccc1Cl | -0.317
58 | CCOc1cccc(CNc2cnn(CC(C)C)c2CC)c1 | 2.93
59 | Cc1ccc([C@@H]2CN(C(=O)c3cccnn3)C[C@H]2NC(=O)C2CC2)cc1 | -17.7
60 | O=C(c1ccc(CN2CC(n3cccn3)C2)cc1)N1CCCC1 | 9.56
61 | OCC1(NCc2cnc(-c3cccs3)s2)CCOCC1 | -1.99
62 | CN1CC[C@]2(CN(Cc3nccs3)C[C@H]2c2ccccc2)C1=O | 10.8
63 | Cc1cc(CNc2ccc(C(=O)N3CCCC(C)C3)cc2C)no1 (stereo not given) | -3.92
64 | N#Cc1cccc(C(=O)Nc2ccc([C@@H](O)[C@H]3COCC(=O)N3)cc2)c1 | -4.25
65 | O=C(CCn1ccccc1=O)N1CCCC(COc2ccc(F)cc2)C1 (stereo not given) | -4.19
66 | CC(C)N1CCCC(CNC(=O)c2ccnc(-n3ccnc3)c2)C1 (stereo not given) | -6.23

Row | SMILES | cytotoxicity at 10 µM [%]
67 | COC(=O)CNC(=O)Cn1ccc2ccc(F)cc21 | -1.33
68 | Oc1nc(C2CCN(Cc3ccccn3)CC2)cc2ccccc12 | 11.8
69 | COc1c(C2CCCN2Cc2noc(C)n2)c(C)nn1C (stereo not given) | -12.5
70 | CCCn1nnnc1COc1ccc(C(=O)OC)cc1OC | -1.9
71 | CCC[C@H]1CN(S(C)(=O)=O)C[C@@H]1NC(=O)CCOCC | 0.224
72 | CC(C)c1nc(C2CCCN2Cc2cc(=O)n(C)c(=O)n2C)no1 (stereo not given) | -10.7
73 | Cc1ccc(C)c(NC(=O)Cc2c(C)nc3c(c2C)c(=O)[nH]n3C)c1 | 15.4
74 | Cc1nc(-c2ccc(Cl)s2)sc1C(=O)NCCS(N)(=O)=O | -2.09
75 | Cc1cc2[nH]c(=O)oc2cc1S(=O)(=O)N1C[C@@H](N(C)C)[C@H](C(C)C)C1 | 0.234
76 | CCOCCN1CCN(CC(O)c2ccc(C(F)(F)F)cc2)CC1 (stereo not given) | -16.6
77 | CC(C)CC(=O)N1CCCC2(CC(C(=O)Nc3ccccc3)=NO2)C1 (stereo not given) | 1.46
78 | COCC1CN(CCOc2ccc(Cl)cc2)Cc2c1cnn2C (stereo not given) | -102
79 | CC(C)CC(=O)N1CCC2(CC1)OC(C(N)=O)Cn1ccnc12 (stereo not given) | -105
80 | CCc1cnc(N2CCN(CC(=O)Nc3c(C)n[nH]c3C)CC2)s1 | -2.69
81 | CC(Oc1ccccc1C(F)(F)F)C(=O)NCCNC(=O)C1CC1 (stereo not given) | 6.91
82 | CC1CCN(CCNC(=O)c2cncnc2C(C)C)CC1 | -12
83 | CC(C)(C)OC(=O)N1CCN(C(=O)c2cnn3c2OCCC3)CC1 | -2
84 | O=S(=O)(Nc1cnn(C2CCOCC2)c1)c1c(F)cccc1F | 13.9
85 | CN(Cc1n[nH]c2c1CCC2)C(=O)c1cccc(CCC(C)(C)O)c1 | 3.01
86 | CC1CCC(NC(=O)CNC2(c3ccc(F)cc3)CCOCC2)CC1 (stereo not given) | 7.79
87 | CNC(=O)c1ccc2c(c1O)OC(C)(C)C2 | -6.08
88 | Cc1cc(C(=O)N2CCCC(n3cncn3)C2)no1 (stereo not given) | -9.98

Row | SMILES | cytotoxicity at 10 µM [%]
89 | Cc1cc(CN2CCc3cncnc3C2)no1 | 5.84
90 | CCOc1ccccc1C(=O)Oc1cc(=O)n2cccc(C)c2n1 | 22.1
91 | Cc1cc(C[C@@H]2COC[C@H]2NCc2ccc(C(F)(F)F)cc2)on1 | -18.7
92 | COCC(=O)N1CC[C@@H]2CN(Cc3cccc(Cl)c3)S(=O)(=O)[C@@H]2CC1 | -3.07
93 | CS(=O)(=O)C1=C(O)C(=O)N(c2ccccc2)C1c1ccccc1 (stereo not given) | -1.06
94 | CN(C)C(=O)CN1C[C@H]2CC[C@@H](C1)N(Cc1cc(F)ccc1F)C2 | -24
95 | COCC(=O)N[C@@H]1CN(Cc2ccc3c(c2)OCCO3)C[C@H]1O | -27.1
96 | OCC1CCCN1c1cc(NCc2ccccn2)ncn1 (stereo not given) | -8.01
97 | CCN1N=C(C(=O)N2CCCC(c3noc(C)n3)C2)CCC1=O (stereo not given) | -12.9
98 | COC(=O)C(O)C1CCN(CCc2ccc(C)cc2)CC1 (stereo not given) | 15.2
99 | CC(=O)NCc1ccc(S(=O)(=O)NC(=O)c2ccc3c(c2)COC3)s1 | -1.8
100 | O=C(C1CC1)N1CCCC(C2=Nc3ccccc3S(=O)(=O)N2)C1 (stereo not given) | -1.45
101 | CCC[C@H]1CN(c2nccc(NCC)n2)C[C@@H]1NS(=O)(=O)N(C)C | -144
102 | CC(=O)c1cc(CN2C[C@@H](NS(=O)(=O)N(C)C)[C@H](C(C)C)C2)cs1 | -7.79
103 | O=C(CC1CCCC1)N1CCC(c2noc(-c3ccccn3)n2)CC1 | 5.05
104 | CNC(=O)C1(c2cnccn2)CCCN1C(=O)c1cccc(F)c1 (stereo not given) | -29.6
105 | Cn1nc(CO)c2c1CCN(c1ncnc3c1CCNC3)C2 | -0.132
106 | Cc1cnn(CC2CN(CC(=O)Nc3sccc3C#N)CCO2)c1 (stereo not given) | -0.935
107 | CCCc1nc(CN2CCOC(CNc3cccnn3)C2)cs1 (stereo not given) | -6.71
108 | Cc1cccc(Cn2c3c(ccc2=O)CCN(Cc2ccoc2)CC3)n1 | -11.5
109 | Cc1ccc(C)c(OCc2cc(C(=O)N(C)Cc3cnn(C)c3)no2)c1 | -6.12
110 | Cn1cc(NC(=O)c2cccc(-n3cnnn3)c2)cn1 | 5.39

From ChEMBL document CHEMBL4513216, “Probing the Open Global Health Chemical Diversity Library for Multistage-Active Starting Points for Next-Generation Antimalarials” (ACS Infect Dis, 2020)
